ChEMBL document CHEMBL1145200, “4-Benzyl and 4-benzoyl-3-dimethylaminopyridin-2(1H)-ones: in vitro evaluation of new C-3-amino-substituted and C-5,6-alkyl-substituted analogues against clinically important HIV mutant strains” (J Med Chem, 2005)

Tests used:
[1] = system: Human immunodeficiency virus 1; experiment: In vitro inhibitory concentration against HIV K103N mutant strain; format: functional, organism-based
Outline: (§1)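 MT4 human T-lymphoblastoid cells, grown in RPMI 1640 with 10% fetal calf serum and antibiotics at 37 °C under 5% CO2. Mutant HIV-1 strains were added at 200 CCID50/well with 30 000 cells/well across a compound concentration range. After 5 days at 37 °C, viability was read by MTT colorimetry. EC50 is the concentration giving 50% infection relative to the drug-free control.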

[2] = system: Human immunodeficiency virus 1; experiment: In vitro inhibitory concentration against HIV-1 Y181C mutant strain; format: functional, organism-based; outline: as §1
[3] = system: Human immunodeficiency virus 1; experiment: Selective index value (ratio of CC50 to IC50 value)against HIV LAI cell line; format: functional
Outline: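 Ratio of CC50 to IC50 against LAI. CC50 came from mock-infected MT4 cultures (30 000 cells/well) given the same compound concentration range, run in parallel with LAI-infected cultures (200 CCID50/well). Incubation was 5 days at 37 °C in 5% CO2, with MTT viability read-out.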

[4] = system: Human immunodeficiency virus 1; experiment: In vitro inhibitory concentration against HIV LAI cell line; format: functional, organism-based; settings: Human immunodeficiency virus 1, LAI
Outline: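 HIV-1 LAI was added at 200 CCID50/well to MT4 human T-lymphoblastoid cells (30 000 cells/well) across a concentration range of compound. Cells were grown in RPMI 1640 with 10% fetal calf serum and antibiotics. After 5 days at 37 °C in 5% CO2, cell viability was read by MTT colorimetry. EC50 was the concentration giving 50% infection versus the drug-free control.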

[5] = system: Human immunodeficiency virus 1; experiment: In vitro inhibitory concentration against HIV Y188L mutant strain; format: functional, organism-based; outline: as §1
[6] = system: Human immunodeficiency virus 1; experiment: In vitro inhibitory concentration against HIV L100I mutant strain; format: functional, organism-based; outline: as §1
[7] = system: Human immunodeficiency virus 1; experiment: In vitro inhibitory concentration against HIV V179E mutant strain; format: functional, organism-based; outline: as §1
[8] = system: Human immunodeficiency virus 1; experiment: In vitro inhibitory concentration value against HIV K103N and Y181C mutant strain; format: functional, organism-based; outline: as §1
[9] = system: Human immunodeficiency virus 1; experiment: In vitro inhibitory concentration against HIV E138K mutant strain; format: functional, organism-based; outline: as §1
[10] = system: Human immunodeficiency virus 1; experiment: In vitro inhibitory concentration against HIV L100I and K103N mutant strain; format: functional, organism-based; outline: as §1
[11] = system: Human immunodeficiency virus 1; experiment: In vitro inhibitory concentration against HIV K101E and K103N mutant strain; format: functional, organism-based; outline: as §1
[12] = system: Human immunodeficiency virus 1; experiment: In vitro inhibitory concentration against HIV K101E mutant strain; format: functional, organism-based; outline: as §1
[13] = system: Human immunodeficiency virus 1; experiment: In vitro inhibitory concentration against HIV G190S mutant strain; format: functional, organism-based; outline: as §1
[14] = system: Human immunodeficiency virus 1; experiment: In vitro inhibitory concentration against HIV F227C mutant strain; format: functional, organism-based; outline: as §1
[15] = system: Human immunodeficiency virus 1; experiment: In vitro inhibitory concentration against HIV F227L and V106A mutant strain; format: functional, organism-based; outline: as §1
[16] = system: Human immunodeficiency virus 1; experiment: In vitro inhibitory concentration against HIV G190A mutant strain; format: functional, organism-based; outline: as §1

| Structure (SMILES) | IC50 [1] [nM] | IC50 [2] [nM] | SI [3] | IC50 [4] [nM] | IC50 [5] [µM] | also measured |
| --- | --- | --- | --- | --- | --- | --- |
| CCC(=O)Nc1c(Cc2cc(C)cc(C)c2)c(CC)c(C)[nH]c1=O | 100000 | 100000 | 25 | 3980 |  |  |
| CCc1c(C)[nH]c(=O)c(NC(C)=O)c1Cc1cc(C)cc(C)c1 | 20000 | 25100 | 251 | 398 | 100 |  |
| CCNc1c(Cc2cc(C)cc(C)c2)c(CC)c(C)[nH]c1=O | 316 | 100000 | 126 | 16 | 100 |  |
| CCCN(C)c1c(Cc2cc(C)cc(C)c2)c(CC)c(C)[nH]c1=O | 100 | 398 | 6310 | 16 |  |  |
| CCOCCN(C)c1c(Cc2cccc(C)c2)c(CC)c(C)[nH]c1=O |  |  | 7940 | 13 |  |  |
| CCCc1c(C)[nH]c(=O)c(N(C)C)c1Cc1cc(C)cc(C)c1 | 79 | 316 | 2000 | 50 | 0.631 |  |
| CCc1c(C)nc(O)c(N(C)C)c1C(=O)c1cccc(C)c1 |  |  | 39800 | 2.5 | 2 |  |
| CCc1c(C)[nH]c(=O)c(N(CC)CC)c1Cc1cc(C)cc(C)c1 | 398 | 1260 | 6310 | 16 | 2.51 |  |
| CCc1c(C)[nH]c(=O)c(N2CCCCC2)c1Cc1cc(C)cc(C)c1 | 63100 | 39800 | 158 | 631 |  |  |
| CCc1c(C)[nH]c(=O)c(N(C)CCCO)c1Cc1cccc(C)c1 | 316 | 1580 | 31600 | 3 | 5.01 |  |
| COCCCc1c(C)nc(O)c(N(C)C)c1C(=O)c1cc(C)cc(C)c1 | 10 | 50 | 12600 | 2 | 0.2 | IC50 [6]: 8 nM |
| CCc1[nH]c(=O)c(N(C)C)c(Cc2cc(C)cc(C)c2)c1C | 100 | 251 | 10000 | 10 | 5.01 |  |
| CCc1c(C)[nH]c(=O)c(N(C)CCO)c1Cc1cccc(C)c1 | 794 | 1260 | 7940 | 5 | 12.6 |  |
| CCCCNc1c(Cc2cc(C)cc(C)c2)c(CC)c(C)[nH]c1=O | 2000 | 5010 | 398 | 126 |  |  |
| CCc1c(C)[nH]c(=O)c(N(C)CCCCCO)c1Cc1cc(C)cc(C)c1 | 100 | 126 | 12600 | 4 | 2.51 |  |
| Cc1cccc(C(=O)c2c(C)c(C)nc(O)c2N(C)C)c1 | 398 | 2000 | 6310 | 16 | 50.1 |  |
| CCc1c(C)[nH]c(=O)c(NC(=S)Nc2ccccc2)c1Cc1cccc(C)c1 |  |  | 25 | 3160 |  |  |
| CCc1c(C)nc(O)c(NC(=S)NC(=O)c2ccccc2)c1Cc1cccc(C)c1 | 100000 | 100000 | 16 | 6310 | 100 |  |
| CCc1c(C)[nH]c(=O)c(NCc2ccccc2)c1Cc1cc(C)cc(C)c1 | 3160 | 10000 | 251 | 251 |  |  |
| CCc1c(C)[nH]c(=O)c(N(C)C(C)COC)c1Cc1cc(C)cc(C)c1 (configuration not stated) | 79 | 398 | 7940 | 6 | 0.251 | IC50 [7]: 9 nM; IC50 [8]: 8.68 µM; IC50 [9]: 17 nM; IC50 [10]: 1000 nM; IC50 [11]: 362 nM; IC50 [12]: 58 nM; IC50 [13]: 62 nM; IC50 [14]: 869 nM; IC50 [15]: 10000 nM; IC50 [6]: 79 nM; IC50 [16]: 78 nM |
| CCc1c(C)[nH]c(=O)c(N(C)CCCC#N)c1Cc1cccc(C)c1 | 316 | 2000 | 12600 | 5 | 3.16 |  |
| Cc1cc(C)cc(Cc2cc(C)[nH]c(=O)c2N(C)C)c1 | 31600 | 79400 | 251 | 398 | 100 |  |
| Cc1cc(C)cc(Cc2c(CC(C)C)c(C)[nH]c(=O)c2N(C)C)c1 | 63 | 158 | 2000 | 50 | 0.398 |  |

| Structure (SMILES) | IC50 [1] [nM] | IC50 [2] [nM] | SI [3] | IC50 [4] [nM] | IC50 [5] [µM] | also measured |
| --- | --- | --- | --- | --- | --- | --- |
| CCNC(=S)Nc1c(Cc2cccc(C)c2)c(CC)c(C)[nH]c1=O |  |  | 4 | 25100 |  |  |
| CCc1c(C)[nH]c(=O)c(N2CCOCC2)c1Cc1cc(C)cc(C)c1 | 100000 | 10000 | 251 | 158 |  |  |
| CCc1c(C)[nH]c(=O)c(N(C)CCCSC)c1Cc1cc(C)cc(C)c1 | 1000 | 501 | 398 | 25 |  |  |
| CCCCN(CCCC)c1c(Cc2cc(C)cc(C)c2)c(CC)c(C)[nH]c1=O | 100000 | 100000 | 2 | 50100 |  |  |
| CCc1c(C)[nH]c(=O)c(N(C)CC#N)c1Cc1cccc(C)c1 | 316 | 1580 | 25100 | 4 | 12.6 |  |
| CCc1c(C)[nH]c(=O)c(NC=O)c1Cc1cc(C)cc(C)c1 | 794 | 7940 | 1260 | 79 | 0.316 |  |
| CCc1c(C)[nH]c(=O)c(NC)c1Cc1cc(C)cc(C)c1 | 79 | 1000 | 5010 | 10 | 2 |  |
| CCc1c(C)[nH]c(=O)c(-n2cccc2)c1Cc1cc(C)cc(C)c1 | 398 | 1260 | 1260 | 12.6 | 2 |  |
| CCc1nc(O)c(N(C)C)c(C(=O)c2cccc(C)c2)c1C |  |  | 1000 | 100 |  |  |
| CCc1c(C)[nH]c(=O)c(N(Cc2ccccc2)Cc2ccccc2)c1Cc1cc(C)cc(C)c1 | 50100 | 79400 | 1 | 100000 |  |  |
| CCc1c(C)[nH]c(=O)c(N(C)CCCCCO)c1Cc1cccc(C)c1 | 501 | 1580 | 6310 | 10 | 5.01 |  |
| Cc1cc(C)cc(Cc2c(C)c(C)[nH]c(=O)c2N(C)C)c1 | 398 | 398 | 2000 | 5 | 3.16 |  |
| CCc1c(C)[nH]c(=O)c(N(C)CCOC)c1Cc1cc(C)cc(C)c1 | 63 | 316 | 20000 | 2 | 0.1 | IC50 [7]: 3 nM; IC50 [8]: 3.34 µM; IC50 [9]: 10 nM; IC50 [10]: 121 nM; IC50 [11]: 69 nM; IC50 [12]: 10 nM; IC50 [13]: 42 nM; IC50 [14]: 339 nM; IC50 [15]: 2510 nM; IC50 [6]: 3 nM; IC50 [16]: 16 nM |
| Cc1cc(C)cc(Cc2c(C)c(C(C)C)[nH]c(=O)c2N(C)C)c1 |  |  | 126 | 794 |  |  |
| COCCc1c(C)nc(O)c(N(C)C)c1C(=O)c1cccc(C)c1 | 158 | 1260 | 7940 | 4 | 10 |  |
| CCc1c(C)[nH]c(=O)c(NC(N)=S)c1Cc1cccc(C)c1 |  |  | 316 | 316 |  |  |
| Cc1cc(C)cc(Cc2cc[nH]c(=O)c2N(C)C)c1 | 39800 | 100000 | 10 | 7940 |  |  |
| CCc1c(C)[nH]c(=O)c(N(C)CCC#N)c1Cc1cccc(C)c1 |  |  | 6310 | 16 |  |  |
| CCc1c(CO)nc(O)c(N(C)C)c1C(=O)c1cc(C)cc(C)c1 | 3 | 72 | 12600 | 1 | 0.631 | IC50 [7]: 1 nM; IC50 [8]: 0.149 µM; IC50 [9]: 4 nM; IC50 [10]: 20 nM; IC50 [11]: 7 nM; IC50 [12]: 5 nM; IC50 [13]: 2 nM; IC50 [14]: 234 nM; IC50 [15]: 794 nM; IC50 [6]: 1 nM; IC50 [16]: 3 nM |
| CCCNc1c(Cc2cc(C)cc(C)c2)c(CC)c(C)[nH]c1=O | 1580 | 15800 | 398 | 20 | 100 |  |
| CCc1c(C)[nH]c(=O)c(N(C)CCOC)c1Cc1cccc(/C=C/C#N)c1 | 20 | 40 | 10000 | 1 | 0.316 | IC50 [8]: 0.398 µM; IC50 [10]: 50 nM; IC50 [15]: 1000 nM; IC50 [6]: 8 nM |
| CCCC(=O)Nc1c(Cc2cc(C)cc(C)c2)c(CC)c(C)[nH]c1=O | 100000 | 100000 | 1 | 100000 |  |  |
| Cc1ccnc2c1NC(=O)c1cccnc1N2C1CC1 [NEVIRAPINE] |  | 10000 |  |  | 100 | IC50 [7]: 195 nM; IC50 [8]: 100 µM; IC50 [9]: 50 nM; IC50 [13]: 44 nM; IC50 [14]: 135 nM; IC50 [15]: 163 nM |
